pEC50: −log10 of the molar value. Activity calls are given as the source filed them. No cut-off for these calls is given here.
Legend:
D(1A) dopamine receptor [1] = molecular target: T1, D(1A) dopamine receptor (Homo sapiens, UniProt P21728); experiment: Agonist activity at recombinant C-terminal RLuc8-fused human D1 receptor expressed in HEK29T cells co-expressing N-terminal Venus-tagged beta-arrestin2 assessed as increase in beta-arrestin2 recruitment measured after 15 mins in presence of coelenterazine H by BRET assay; format: cell-based; conditions: read-out: EC50
T1 sequence (P21728 whole entry, the tested form may be a part): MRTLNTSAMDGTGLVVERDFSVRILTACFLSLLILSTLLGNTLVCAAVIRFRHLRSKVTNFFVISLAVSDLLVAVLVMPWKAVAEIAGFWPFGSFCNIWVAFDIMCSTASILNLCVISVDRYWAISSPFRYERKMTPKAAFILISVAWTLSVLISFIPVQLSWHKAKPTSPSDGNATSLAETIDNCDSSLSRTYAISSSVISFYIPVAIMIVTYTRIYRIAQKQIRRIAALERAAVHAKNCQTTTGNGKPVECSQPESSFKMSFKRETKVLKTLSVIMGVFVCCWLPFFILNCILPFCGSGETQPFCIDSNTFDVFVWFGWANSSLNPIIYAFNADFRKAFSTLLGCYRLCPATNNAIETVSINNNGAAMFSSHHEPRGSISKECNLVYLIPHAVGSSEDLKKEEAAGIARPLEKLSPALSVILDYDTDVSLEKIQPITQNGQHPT

D(1A) dopamine receptor [2] = molecular target: T1, D(1A) dopamine receptor; experiment: Bias factor, transduction co-efficient for agonist activity at recombinant human D1 receptor expressed in HEK29T cells assessed as induction of stimulatory G-protein-mediated cAMP accumulation to agonist activity at recombinant C-terminal RLuc8-fused human D1 receptor expressed in HEK29T cells co-expressing N-terminal Venus-tagged beta-arrestin2 assessed as increase in beta-arrestin2 recruitment; format: functional, cell-based
In short: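 Dopamine as full-agonist reference; transduction coefficients log(τ/KA) for Gs-cAMP (GloSensor) and β-arrestin2 (BRET) computed relative to dopamine and averaged across experiments; bias factor derived by Kenakin method from the difference between Gs and β-arrestin2 coefficients.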

D(1A) dopamine receptor [3] = molecular target: T1, D(1A) dopamine receptor; experiment: Agonist activity at recombinant human D1 receptor expressed in HEK29T cells assessed as induction of stimulatory G-protein-mediated cAMP accumulation measured after 15 mins by Glosensor-based FLIPR assay; format: functional, cell-based
In short: (§1)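 GloSensor-22F cAMP biosensor in HEK293T cells co-expressing human D1, seeded in DMEM + 1% dialyzed FBS; next day GloSensor reagent equilibrated ≥15 min at room temperature in HBSS/20 mM HEPES pH 7.4, then drug added in HBSS/HEPES/0.1% BSA/0.01% ascorbic acid. Luminescence read after 15 min; normalized to dopamine maximum (100%); sigmoidal fit; maximum tested 10⁻⁴ M; ≥3 experiments in triplicate.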

D(1A) dopamine receptor [4] = molecular target: T1, D(1A) dopamine receptor; experiment: Agonist activity at recombinant human D1 receptor expressed in HEK29T cells assessed as induction of stimulatory G-protein-mediated cAMP accumulation measured after 15 mins by Glosensor-based FLIPR assay relative to dopamine; format: functional, cell-based; in short: as §1
D(1A) dopamine receptor [5] = molecular target: T1, D(1A) dopamine receptor; experiment: (§2) Agonist activity at recombinant C-terminal RLuc8-fused human D1 receptor expressed in HEK29T cells co-expressing N-terminal Venus-tagged beta-arrestin2 assessed as increase in beta-arrestin2 recruitment measured after 15 mins in presence of coelenterazine H by BRET assay relative to dopamine; format: cell-based
D(1A) dopamine receptor [6] = molecular target: T1, D(1A) dopamine receptor; experiment: as §2, with “recruitment at 10^-4M” for “recruitment”; format: cell-based
D(1A) dopamine receptor [7] = molecular target: T1, D(1A) dopamine receptor; experiment: Agonist activity at recombinant C-terminal RLuc8-fused human D1 receptor expressed in HEK29T cells co-expressing N-terminal Venus-tagged beta-arrestin2 assessed as increase in beta-arrestin2 recruitment at 10^-4M measured after 15 mins in presence of coelenterazine H by BRET assay; format: cell-based
D(1A) dopamine receptor [8] = molecular target: T1, D(1A) dopamine receptor; experiment: Agonist activity at recombinant human D1 receptor expressed in HEK29T cells assessed as induction of stimulatory G-protein-mediated cAMP accumulation at 10'4M measured after 15 mins by Glosensor-based FLIPR assay; format: functional, cell-based; in short: as §1
D(1A) dopamine receptor [9] = molecular target: T1, D(1A) dopamine receptor; experiment: Agonist activity at recombinant human D1 receptor expressed in HEK29T cells assessed as induction of stimulatory G-protein-mediated cAMP accumulation at 10'4M measured after 15 mins by Glosensor-based FLIPR assay relative to dopamine; format: functional, cell-based; in short: as §1
[10] = Cmax in Swiss albino mouse plasma at 50 mg/kg, ip measured up to 4 hrs by LC-MC/MS analysis; format: ADME, organism-based; design: dose 50 mg/kg, route intraperitoneal
In short: (§3)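 Male Swiss Albino mice (nine), 50 mg/kg i.p. in 5% NMP/5% Solutol HS-15/90% saline; plasma and brain taken from three mice per time point at 0.5, 1.5 and 4 h; brain homogenized 2:1 in ice-cold PBS pH 7.4; LC-MS/MS quantitation (LLOQ 1.01 ng/mL plasma, 3.03 ng/g brain); noncompartmental analysis.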

[11] = Toxicity in Swiss albino mouse at 50 mg/kg, ip measured up to 4 hrs; format: organism-based; conditions: in vivo
[12] = Ratio of drug level in brain to plasma in Swiss albino mouse at 50 mg/kg, ip measured up to 4 hrs by LC-MC/MS analysis; format: ADME, organism-based; in short: as §3
[13] = Cmax in Swiss albino mouse brain at 50 mg/kg, ip measured up to 4 hrs by LC-MC/MS analysis; format: ADME, organism-based; design: dose 50 mg/kg, route intraperitoneal; in short: as §3

SMILES	pEC50 (D(1A) dopamine receptor [1])	pEC50 (D(1A) dopamine receptor [3])	Emax (D(1A) dopamine receptor [4]) [%]	Emax (D(1A) dopamine receptor [6])	Activity (D(1A) dopamine receptor [7])	further results
Cc1cc(Oc2nccc3occc23)ccc1-c1cccc2nccn12	6.74	8.57	95	–	–	fold change (FC) (D(1A) dopamine receptor [2]): 1.3; Emax (D(1A) dopamine receptor [5]): 63%
Fc1cc(-c2cccc3nccn23)cc(F)c1Oc1nccc2occc12	< 5.00	6.72	57	–	–	–
Cc1ncc2nccn2c1-c1cc(F)c(Oc2nccc3occc23)c(F)c1	–	6.85	66	inactive	inactive	–
FC(F)(F)c1cc(Oc2ccccn2)ccc1-c1cccc2nccn12	–	6.57	65	inactive	inactive	–
Cc1cc(-c2c(C)ncc3nccn23)ccc1Oc1nccc2occc12	–	6.21	62	inactive	inactive	–
Cc1cc(Oc2nccc3occc23)cc(C)c1-c1cccc2nccn12	–	–	–	inactive	inactive	Activity (D(1A) dopamine receptor [8]): inactive; Emax (D(1A) dopamine receptor [9]): inactive
Oc1cc2c(cc1O)[C@H]1c3ccccc3CN[C@@H]1CC2 (racemic)	–	–	–	–	–	fold change (FC) (D(1A) dopamine receptor [2]): 7.5
CCOc1ncnc(C)c1-c1ccc(Oc2nccc3occc23)cc1C	< 5.00	7.92	67	–	–	–
Cc1cc(Oc2nccc(O)c2C)ccc1-c1c(C)ncc2nccn12	–	6.80	34	inactive	inactive	–
FC(F)(F)c1cc(Oc2nccn3cccc23)ccc1-c1cccc2nccn12	–	8.11	78	inactive	inactive	–
Cc1cc(Oc2nccc3occc23)ccc1-c1cc(N)cnc1C	5.96	7.89	67	–	–	fold change (FC) (D(1A) dopamine receptor [2]): 1.2; Emax (D(1A) dopamine receptor [5]): 64%
Cc1cc(N(c2nccc3occc23)C2CCCC2)ccc1-c1c(C)ncc2nccn12	< 5.00	5.96	68	–	–	–
Cc1cc(N(CC2CC2)c2nccc3occc23)ccc1-c1c(C)ncc2nccn12	–	6.49	78	inactive	inactive	–
Cc1cc(Oc2nccn3cccc23)ccc1-c1c(C)ncc2nccn12	–	–	83	–	–	fold change (FC) (D(1A) dopamine receptor [2]): 15; Emax (D(1A) dopamine receptor [5]): 59%
Cc1cc(Oc2nccc3occc23)ccc1-c1ccc(C#N)cn1	–	< 5.00	–	inactive	inactive	–
Cc1ncc2nccn2c1-c1ccc(Oc2nccc3occc23)cc1N	6.68	8.89	104	–	–	fold change (FC) (D(1A) dopamine receptor [2]): 2.7; Emax (D(1A) dopamine receptor [5]): 81%
Cc1cc(Nc2nccc3occc23)ccc1-c1c(C)ncc2nccn12	< 5.00	7.80	98	–	–	–
FC(F)(F)c1cc(Oc2nccn3ccnc23)ccc1-c1cccc2nccn12	–	6.74	54	inactive	inactive	–
Cc1cc(Oc2nccc3ccccc23)ccc1-c1c(C)ncc2nccn12	< 5.00	7.82	82	–	–	–
Cc1ncc2nccn2c1-c1ccc(Oc2nccc3occc23)c(C(F)(F)F)c1	–	–	–	inactive	inactive	Activity (D(1A) dopamine receptor [8]): inactive; Emax (D(1A) dopamine receptor [9]): inactive
Cc1cc(N(c2nccc3occc23)C(C)C)ccc1-c1c(C)ncc2nccn12	–	7.00	67	inactive	inactive	–
Cc1ncc2nccn2c1-c1ccc(Oc2nccc3occc23)c(C)c1C	–	7.26	54	inactive	inactive	–
Cc1cc(Oc2nccc3ccsc23)ccc1-c1c(C)ncc2nccn12	7.66	9.64	100	–	–	fold change (FC) (D(1A) dopamine receptor [2]): 1.9; Emax (D(1A) dopamine receptor [5]): 63%

SMILES	pEC50 (D(1A) dopamine receptor [1])	pEC50 (D(1A) dopamine receptor [3])	Emax (D(1A) dopamine receptor [4]) [%]	Emax (D(1A) dopamine receptor [6])	Activity (D(1A) dopamine receptor [7])	further results
FC(F)(F)c1cc(Oc2nccc3occ(C4CC4)c23)ccc1-c1cccc2nccn12	–	6.11	83	inactive	inactive	–
Cc1cc(Oc2cccc3occc23)ccc1-c1c(C)ncc2nccn12	–	7.10	69	inactive	inactive	–
Cc1cc(Oc2nccc3[nH]ncc23)ccc1-c1c(C)ncc2nccn12	< 5.00	8.74	104	–	–	–
Cc1cc(Oc2ccccn2)ccc1-c1c(C)ncc2nccn12	< 5.00	6.92	83	–	–	–
Cc1cc(Oc2cc(N3CCCCC3)ccn2)ccc1-c1c(C)ncc2nccn12	–	6.19	26	inactive	inactive	–
FC(F)(F)c1cc(Oc2nccc3ccccc23)ccc1-c1cccc2nccn12	–	7.17	61	inactive	inactive	–
Cc1cc(Oc2nccc3occc23)ccc1-c1nc(N)cnc1C	< 5.00	7.66	91	–	–	–
Cc1cc(Oc2nccc3occc23)ccc1-c1cncc(C(N)=O)c1	–	5.89	59	inactive	inactive	–
Cc1cc(Oc2nccc3occc23)ccc1-c1c(C)nc2cnccn12	5.59	8.24	63	–	–	fold change (FC) (D(1A) dopamine receptor [2]): 4.1; Emax (D(1A) dopamine receptor [5]): 89%
FC(F)(F)c1cc(-c2cccc3nccn23)ccc1Oc1nccc2occc12	–	–	–	inactive	inactive	Activity (D(1A) dopamine receptor [8]): inactive; Emax (D(1A) dopamine receptor [9]): inactive
Cc1cc(Oc2nccc3occc23)ccc1-c1c(C)cnnc1C	–	8.92	61	inactive	inactive	–
CCN(c1ccc(-c2c(C)ncc3nccn23)c(C)c1)c1nccc2occc12	–	7.44	80	inactive	inactive	–
FC(F)(F)c1cc(Oc2cc(N3CCCCC3)ccn2)ccc1-c1cccc2nccn12	< 5.00	–	–	–	–	Activity (D(1A) dopamine receptor [8]): inactive; Emax (D(1A) dopamine receptor [9]): inactive
COc1ccc(-c2ccc(Oc3nccc4occc34)cc2C)c(C)n1	< 5.00	7.11	80	–	–	–
Cc1cc(Oc2nccn3ccnc23)ccc1-c1c(C)ncc2nccn12	–	6.59	85	inactive	inactive	–
Nc1cc(Oc2nccc3occc23)ccc1-c1cccc2nccn12	6.10	8.00	91	–	–	Cmax [10]: 100 µM; Activity [11]: Non-Toxic; fold change (FC) (D(1A) dopamine receptor [2]): 1.7; BPR [12]: 1.2 to 1.6; Cmax [13]: 100 µM; Emax (D(1A) dopamine receptor [5]): 54%
Cc1cc(Oc2ncccc2Br)ccc1-c1c(C)ncc2nccn12	–	< 5.00	–	inactive	inactive	–
Cc1c(Oc2nccc3occc23)ccc(-c2cccc3nccn23)c1C	–	6.96	30	inactive	inactive	–
COC(=O)c1cccn2c(-c3ccc(Oc4nccc5occc45)cc3C)cnc12	–	6.00	44	inactive	inactive	–
Cc1cc(N(C)c2nccc3occc23)ccc1-c1c(C)ncc2nccn12	–	7.06	79	inactive	inactive	–
Cc1cc(Oc2nccc3occ(C4CC4)c23)ccc1-c1c(C)ncc2nccn12	–	7.21	67	inactive	inactive	–
Cc1cc(-c2cccc3nccn23)ccc1Oc1nccc2occc12	–	6.28	29	inactive	inactive	–

Reference: ChEMBL document CHEMBL4390674, “Defining Structure-Functional Selectivity Relationships (SFSR) for a Class of Non-Catechol Dopamine D1 Receptor Agonists” (J Med Chem, 2019)
